{
  "source": "ChEMBL document CHEMBL3596186",
  "about": "“Synthesis and biological evaluation of diarylthiazole derivatives as antimitotic and antivascular agents with potent antitumor activity” (Bioorg Med Chem, 2015)",
  "key": {"HepG2 [1]": {"system": "HepG2", "test": "Cell cycle arrest in human HepG2 cells assessed as accumulation at S phase at 0.5 uM after 24 hrs by flow cytometry (reference value: 23.97%)", "type": "functional"}, "HepG2 [2]": {"system": "HepG2", "test": "Cell cycle arrest in human HepG2 cells assessed as accumulation at S phase at 1 uM after 24 hrs by flow cytometry (reference value: 23.97%)", "type": "functional"}, "HepG2 [3]": {"system": "HepG2", "test": "Induction of apoptosis in human HepG2 cells assessed as early apoptotic cells at 0.2 uM after 24 hrs by annexin V/propidium iodide staining-based flow cytometry (reference value: 0.87%)", "type": "functional"}, "HepG2 [4]": {"system": "HepG2", "test": "Induction of apoptosis in human HepG2 cells assessed as late apoptotic cells at 0.5 uM after 24 hrs by annexin V/propidium iodide staining-based flow cytometry (reference value: 3.74%)", "type": "functional"}, "HepG2 [5]": {"system": "HepG2", "test": "Induction of apoptosis in human HepG2 cells assessed as viable cells at 0.5 uM after 24 hrs by annexin V/propidium iodide staining-based flow cytometry (reference value: 89.8%)", "type": "functional", "conditions": "HepG2, 24 h, read-out: Activity"}, "HepG2 [6]": {"system": "HepG2", "test": "Induction of apoptosis in human HepG2 cells assessed as late apoptotic cells at 1 uM after 24 hrs by annexin V/propidium iodide staining-based flow cytometry (reference value: 3.74%)", "type": "functional"}, "HepG2 [7]": {"system": "HepG2", "test": "Induction of apoptosis in human HepG2 cells assessed as necrotic cells at 1 uM after 24 hrs by annexin V/propidium iodide staining-based flow cytometry (reference value: 1.59%)", "type": "functional"}, "HepG2 [8]": {"system": "HepG2", "test": "Induction of apoptosis in human HepG2 cells assessed as early apoptotic cells at 0.2 uM after 48 hrs by annexin V/propidium iodide staining-based flow cytometry (reference value: 0.87%)", "type": "functional"}, "HepG2 [9]": {"system": "HepG2", "test": "Induction of apoptosis in human HepG2 cells assessed as late apoptotic cells at 0.5 uM after 48 hrs by annexin V/propidium iodide staining-based flow cytometry (reference value: 3.74%)", "type": "functional"}, "HepG2 [10]": {"system": "HepG2", "test": "Induction of apoptosis in human HepG2 cells assessed as viable cells at 1 uM after 48 hrs by annexin V/propidium iodide staining-based flow cytometry (reference value: 89.8%)", "type": "functional", "conditions": "HepG2, 48 h, read-out: Activity"}, "HepG2 [11]": {"system": "HepG2", "test": "Antimitotic activity in human HepG2 cells assessed as inhibition of microtubule formation at 0.2 uM after 24 hrs by DAPI staining-based immmunofluorescence assay", "type": "functional, cell-based", "summary_of_the_method": "(§1)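 HepG2 cells seeded in 6-well plates and treated with compound. Fixed in 4% paraformaldehyde, permeabilized with 0.5% Triton X-100 in PBS, blocked 30 min in 5% goat serum at room temperature. Stained with monoclonal anti-α-tubulin 1 h at room temperature, then fluorescent secondary antibody, nuclei labelled with DAPI. Viewed by fluorescence microscopy.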"}, "HepG2 [12]": {"system": "HepG2", "test": "Antimitotic activity in human HepG2 cells assessed as demolishment of microtubule at 0.5 uM after 24 hrs by DAPI staining-based immmunofluorescence assay", "type": "functional, cell-based", "summary_of_the_method": "as §1"}, "HUVEC [13]": {"system": "HUVEC", "test": "Antimigratory activity against HUVEC after 24 hrs by phase contrast microscopy", "type": "functional, cell-based", "conditions": "Homo sapiens", "summary_of_the_method": "(§2)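 HUVEC monolayers grown overnight in 6-well plates, scratched with pipet tips, washed twice with PBS, then given fresh EBM2 with vehicle or compound. Imaged by phase contrast at 0 and 24 h (100×). Migrated cells counted manually in 3 separate fields; mean ± SD from three fields.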"}, "HUVEC [14]": {"system": "HUVEC", "test": "Antimigratory activity against HUVEC at 500 nM after 24 hrs by phase contrast microscopy", "type": "functional, cell-based", "conditions": "Homo sapiens", "summary_of_the_method": "as §2"}, "HUVEC [15]": {"system": "HUVEC", "test": "Antivascular activity against HUVEC assessed as inhibition of tube formation at 125 to 500 nM after 8 hrs by Matrigel assay", "type": "functional, cell-based", "conditions": "Homo sapiens", "summary_of_the_method": "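Wells of prechilled plates coated with Matrigel and solidified 45 min at 37 °C. HUVECs (1 × 10^4) in EBM-2 containing compound (125-500 nM) seeded onto the gel and incubated 8 h at 37 °C. Capillary networks photographed at 100×; tubule numbers and line lengths counted manually.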"}, "Mus musculus": {"system": "Mus musculus", "test": "Toxicity in Balb/c athymic nude mouse xenografted with human HCT116 cells assessed as loss in body weight at 20 to 50 mg/kg, ip administered daily", "type": "organism-based, HCT-116", "conditions": "in vivo", "summary_of_the_method": "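Female Balb/C athymic nude mice, 5-6 weeks old, implanted s.c. in the right flank with cells in HBSS. Once tumours reached about 100 mm3, mice were randomized (6 per group) to vehicle, 5-FU 10 mg/kg, or test agent 20 or 50 mg/kg i.p. daily. Body weight was recorded every two days.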"}, "HCT-116 [16]": {"system": "HCT-116", "test": "Antiproliferative activity against human HCT116 cells after 48 hrs by MTT assay", "type": "functional, cell-based", "conditions": "HCT-116, 48 h", "summary_of_the_method": "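HCT116, HepG2, SMMC-7721, SK-OV-3 and A2780s grown in DMEM; A549 and MCF-7 in RPMI-1640; all with 10% FBS and penicillin/streptomycin at 37 °C, 5% CO2. Log-phase cells at 40,000-50,000 cells/mL treated with graded concentrations for 48 h. MTT 3 h, DMSO solubilization, A570. IC50 from percent growth versus untreated control; mean ± SEM of ≥3 independent dose-response experiments.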"}, "A549": {"system": "A549", "test": "Resistance ratio, ratio of IC50 for human taxol-resistant A549 cells to IC50 for human A549 cells", "type": "functional", "summary_of_the_method": "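MTT assay: log-phase cells at 40,000-50,000 cells/mL in RPMI-1640 with 10% FBS, exposed to graded concentrations for 48 h, then MTT 3 h, DMSO solubilization, absorbance at 570 nm. IC50 from growth versus untreated control, at least three independent experiments. Ratio = resistant-line IC50 / parental-line IC50.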"}, "NCI-H1975": {"system": "NCI-H1975", "test": "Antiproliferative activity against human gefitinib-resistant NCI-H1975 cells after 48 hrs by MTT assay", "type": "functional, cell-based", "conditions": "NCI-H1975, 48 h"}, "HCT-116 [17]": {"system": "HCT-116", "test": "Cell cycle arrest in human HCT116 cells assessed as accumulation at G1 phase at 1 uM after 24 hrs by flow cytometry (reference value: 53.98%)", "type": "functional"}, "HCT-116 [18]": {"system": "HCT-116", "test": "Cell cycle arrest in human HCT116 cells assessed as accumulation at G2/M phase at 0.2 uM after 24 hrs by flow cytometry (reference value: 20.36%)", "type": "functional"}, "HCT-116 [19]": {"system": "HCT-116", "test": "Induction of apoptosis in human HCT116 cells assessed as early apoptotic cells at 0.2 uM after 24 hrs by annexin V/propidium iodide staining-based flow cytometry (reference value: 2.83%)", "type": "functional", "summary_of_the_method": "(§3)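 HCT116 cells treated with compound or DMSO for 24 or 48 h, trypsinized, washed twice in PBS and dual-stained with annexin-V and PI. Analysed by flow cytometry: early apoptotic cells scored as annexin-V+/PI−, late apoptotic cells as annexin-V+/PI+.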"}, "HCT-116 [20]": {"system": "HCT-116", "test": "Induction of apoptosis in human HCT116 cells assessed as necrotic cells at 0.2 uM after 24 hrs by annexin V/propidium iodide staining-based flow cytometry (reference value: 3.49%)", "type": "functional"}, "HCT-116 [21]": {"system": "HCT-116", "test": "Induction of apoptosis in human HCT116 cells assessed as viable cells at 0.2 uM after 24 hrs by annexin V/propidium iodide staining-based flow cytometry (reference value: 92%)", "type": "functional", "conditions": "HCT-116, 24 h, read-out: Activity"}, "HCT-116 [22]": {"system": "HCT-116", "test": "Induction of apoptosis in human HCT116 cells assessed as early apoptotic cells at 0.2 uM after 48 hrs by annexin V/propidium iodide staining-based flow cytometry (reference value: 2.83%)", "type": "functional", "summary_of_the_method": "as §3"}, "HCT-116 [23]": {"system": "HCT-116", "test": "Induction of apoptosis in human HCT116 cells assessed as late apoptotic cells at 0.5 uM after 48 hrs by annexin V/propidium iodide staining-based flow cytometry (reference value: 1.71%)", "type": "functional"}},
  "note": "pIC50: −log10 of the molar value. Calls of active or inactive are those of the source. No cut-off for these calls is given here.",
  "data": [
    {"compound": "CCOc1ccc(-c2nc(N)sc2-c2cc(OC)c(OC)c(OC)c2)cc1", "values": [
      {"measurement": "Activity", "setting": "HepG2 [1]", "value": 7.29, "unit": "%"},
      {"measurement": "Activity", "setting": "HepG2 [2]", "value": 7.43, "unit": "%"},
      {"measurement": "Activity", "setting": "HepG2 [3]", "value": 10.08, "unit": "%"},
      {"measurement": "Activity", "setting": "HepG2 [4]", "value": 7.86, "unit": "%"},
      {"measurement": "viability at 0.5 µM", "setting": "HepG2 [5]", "value": 80.7, "unit": "%"},
      {"measurement": "Activity", "setting": "HepG2 [6]", "value": 8.34, "unit": "%"},
      {"measurement": "Activity", "setting": "HepG2 [7]", "value": 0.79, "unit": "%"},
      {"measurement": "Activity", "setting": "HepG2 [8]", "value": 66.6, "unit": "%"},
      {"measurement": "Activity", "setting": "HepG2 [9]", "value": 4.38, "unit": "%"},
      {"measurement": "viability at 1 µM", "setting": "HepG2 [10]", "value": 25.9, "unit": "%"},
      {"measurement": "Activity", "setting": "HepG2 [11]", "value": "Active"},
      {"measurement": "Activity", "setting": "HepG2 [12]", "value": "Active"},
      {"measurement": "Activity", "setting": "HUVEC [13]", "value": "Dose-dependent effect"},
      {"measurement": "Activity", "setting": "HUVEC [14]", "value": "Active"},
      {"measurement": "Activity", "setting": "HUVEC [15]", "value": "Active"},
      {"measurement": "Activity", "setting": "Mus musculus", "value": "Toxic"},
      {"measurement": "pIC50", "setting": "HCT-116 [16]", "value": 8.08},
      {"measurement": "Ratio IC50", "setting": "A549", "value": 0.51},
      {"measurement": "pIC50", "setting": "NCI-H1975", "value": 6.66},
      {"measurement": "Activity", "setting": "HCT-116 [17]", "value": 13.06, "unit": "%"},
      {"measurement": "Activity", "setting": "HCT-116 [18]", "value": 48.79, "unit": "%"},
      {"measurement": "Activity", "setting": "HCT-116 [19]", "value": 7.8, "unit": "%"},
      {"measurement": "Activity", "setting": "HCT-116 [20]", "value": 3.69, "unit": "%"},
      {"measurement": "viability at 0.2 µM", "setting": "HCT-116 [21]", "value": 80.4, "unit": "%"},
      {"measurement": "Activity", "setting": "HCT-116 [22]", "value": 40.2, "unit": "%"},
      {"measurement": "Activity", "setting": "HCT-116 [23]", "value": 26.2, "unit": "%"}
    ]}
  ]
}
